The source of these data is ChEMBL document CHEMBL1142583, “Cytotoxic flavonol glycosides from Triplaris cumingiana” (2005).

Holding throughout (format): functional
In one assay the test system is SF-268. In words: Cytotoxicity against human SF-268 cells. In outline: (§1)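 Human cancer cell panel: MCF-7 (breast), H-460 (lung) and SF-268 (central nervous system), run by the Monks et al. protocol; adriamycin served as the reference compound.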
The test system of another assay is NCI-H460. Briefly: Cytotoxicity against human H460 cells. In outline: as §1
The test system of another assay is MCF7. Briefly: Cytotoxicity against human MCF7 cell. In outline:
as §1

SMILES strings stand for the structures. ≈ marks a conversion by molar mass, not a printed value.

With `O=C(OC[C@@H]1O[C@@H](Oc2c(-c3ccc(O)cc3)oc3cc(O)cc(O)c3c2=O)[C@H](O)[C@H]1O)c1cc(O)c(O)c(O)c1`, the GI50 was > 10 µg/mL in the assay with SF-268, > 10 µg/mL in the assay on NCI-H460 and 9 µg/mL (≈ 15.8 µM) in the assay on MCF7.

For `O=C(OC[C@@H]1O[C@@H](Oc2c(-c3ccc(O)c(O)c3)oc3cc(O)cc(O)c3c2=O)[C@H](O)[C@H]1O)c1cc(O)c(O)c(O)c1`, the GI50 with SF-268 is 2.3 µg/mL (≈ 3.92 µM); in the assay with NCI-H460, 1.2 µg/mL (≈ 2.05 µM); in the assay on MCF7 it was 1.4 µg/mL (≈ 2.39 µM).

In the case of `O=C(OC[C@H]1O[C@@H](Oc2c(-c3ccc(O)c(O)c3)oc3cc(O)cc(O)c3c2=O)[C@H](O)[C@@H](O)[C@@H]1O)c1cc(O)c(O)c(O)c1`, the GI50 with SF-268, in the assay with NCI-H460 and in the assay with MCF7 was > 10 µg/mL each time.

Turning to `O=C(OC[C@H]1O[C@@H](Oc2c(-c3ccc(O)c(O)c3)oc3cc(O)cc(O)c3c2=O)[C@H](O)[C@@H](O)[C@@H]1OC(=O)c1cc(O)c(O)c(O)c1)c1cc(O)c(O)c(O)c1`, the figures for the GI50 with SF-268, in the assay on NCI-H460 and in the assay on MCF7 were > 10 µg/mL, 3 µg/mL (≈ 3.9 µM) and > 10 µg/mL, respectively.

On to `O=c1c(O)c(-c2ccc(O[C@@H]3O[C@@H](CO)[C@H](O)[C@H]3O)c(O)c2)oc2cc(O)cc(O)c12`, for which the GI50 is > 10 µg/mL in the assay on SF-268, 7.3 µg/mL (≈ 16.8 µM) in the assay with NCI-H460 and 9.1 µg/mL (≈ 21 µM) in the assay on MCF7.
